Assay results published in ChEMBL document CHEMBL1141135, “A positron emission tomography radioligand for the in vivo labeling of metabotropic glutamate 1 receptor: (3-ethyl-2-[11C]methyl-6-quinolinyl)(cis- 4-methoxycyclohexyl)methanone” (J Med Chem, 2005).

Key:
[1] = Uptake in rat blood 60 minutes after administration of the radiolabeled [11C]-compound; type: ADME, tissue-based; conditions: 1 h
[2] = target: Metabotropic glutamate receptor 5 (Rattus norvegicus, UniProt P31424); experiment: In vitro affinity for cloned rat metabotropic glutamate 5 receptors stably expressed on CHO cells determined in radioligand binding assay; type: cell-based
[3] = Uptake in rat frontal cortex 60 minutes after administration of the radiolabeled [11C]-compound; type: ADME, tissue-based; conditions: in vivo, 1 h
In short: (§1)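 Male Sprague-Dawley rats received the [11C] radioligand iv and were sacrificed at 10, 30 or 60 min. Brain regions were dissected and radioactivity counted. Uptake is expressed as %ID/g, mean ± SD, n = 3 animals per group.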

[4] = Uptake in rat cerebellum 60 minutes after administration of the radiolabeled [11C]-compound; type: ADME, tissue-based; conditions: in vivo, 1 h; in short: as §1
[5] = Uptake in rat hippocampus 60 minutes after administration of the radiolabeled [11C]-compound; type: ADME, tissue-based; conditions: in vivo, 1 h; in short: as §1
[6] = Uptake in rat striatum 30 minutes after administration of the radiolabeled [11C]-compound; type: ADME, tissue-based; conditions: in vivo, 0.5 h; in short: as §1
[7] = Uptake in rat cerebellum 10 minutes after administration of the radiolabeled [11C]-compound; type: ADME, tissue-based; conditions: in vivo; in short: as §1
[8] = Uptake in rat striatum 60 minutes after administration of the radiolabeled [11C]-compound; type: ADME, tissue-based; conditions: in vivo, 1 h; in short: as §1
[9] = Uptake in rat medulla 10 minutes after administration of the radiolabeled [11C]-compound; type: ADME, tissue-based, Medulla of organ; conditions: in vivo; in short: as §1
[10] = Uptake in rat frontal cortex 30 minutes after administration of the radiolabeled [11C]-compound; type: ADME, tissue-based; conditions: in vivo, 0.5 h; in short: as §1
[11] = Uptake in rat medulla 30 minutes after administration of the radiolabeled [11C]-compound; type: ADME, tissue-based, Medulla of organ; conditions: in vivo, 0.5 h; in short: as §1
[12] = Uptake in rat frontal cortex 10 minutes after administration of the radiolabeled [11C]-compound; type: ADME, tissue-based; conditions: in vivo; in short: as §1
[13] = Uptake in rat hippocampus 10 minutes after administration of the radiolabeled [11C]-compound; type: ADME, tissue-based; conditions: in vivo; in short: as §1
[14] = target: Metabotropic glutamate receptor 1 (Rattus norvegicus, UniProt P23385); experiment: In vitro affinity for cloned rat metabotropic glutamate 1 receptors stably expressed on CHO cells determined using [3H]-R214127 as radioligand; type: cell-based
[15] = Uptake in rat cerebellum 30 minutes after administration of the radiolabeled [11C]-compound; type: ADME, tissue-based; conditions: in vivo, 0.5 h; in short: as §1
[16] = Uptake in rat striatum 10 minutes after administration of the radiolabeled [11C]-compound; type: ADME, tissue-based; conditions: in vivo; in short: as §1
[17] = Uptake in rat hippocampus 30 minutes after administration of the radiolabeled [11C]-compound; type: ADME, tissue-based; conditions: in vivo, 0.5 h; in short: as §1
[18] = Uptake in rat blood 10 minutes after administration of the radiolabeled [11C]-compound; type: ADME, tissue-based
[19] = Uptake in rat blood 30 minutes after administration of the radiolabeled [11C]-compound; type: ADME, tissue-based; conditions: 0.5 h
[20] = Uptake in rat medulla 60 minutes after administration of the radiolabeled [11C]-compound; type: ADME, tissue-based, Medulla of organ; conditions: in vivo, 1 h; in short: as §1

Sequence of Metabotropic glutamate receptor 1 (P23385 whole entry): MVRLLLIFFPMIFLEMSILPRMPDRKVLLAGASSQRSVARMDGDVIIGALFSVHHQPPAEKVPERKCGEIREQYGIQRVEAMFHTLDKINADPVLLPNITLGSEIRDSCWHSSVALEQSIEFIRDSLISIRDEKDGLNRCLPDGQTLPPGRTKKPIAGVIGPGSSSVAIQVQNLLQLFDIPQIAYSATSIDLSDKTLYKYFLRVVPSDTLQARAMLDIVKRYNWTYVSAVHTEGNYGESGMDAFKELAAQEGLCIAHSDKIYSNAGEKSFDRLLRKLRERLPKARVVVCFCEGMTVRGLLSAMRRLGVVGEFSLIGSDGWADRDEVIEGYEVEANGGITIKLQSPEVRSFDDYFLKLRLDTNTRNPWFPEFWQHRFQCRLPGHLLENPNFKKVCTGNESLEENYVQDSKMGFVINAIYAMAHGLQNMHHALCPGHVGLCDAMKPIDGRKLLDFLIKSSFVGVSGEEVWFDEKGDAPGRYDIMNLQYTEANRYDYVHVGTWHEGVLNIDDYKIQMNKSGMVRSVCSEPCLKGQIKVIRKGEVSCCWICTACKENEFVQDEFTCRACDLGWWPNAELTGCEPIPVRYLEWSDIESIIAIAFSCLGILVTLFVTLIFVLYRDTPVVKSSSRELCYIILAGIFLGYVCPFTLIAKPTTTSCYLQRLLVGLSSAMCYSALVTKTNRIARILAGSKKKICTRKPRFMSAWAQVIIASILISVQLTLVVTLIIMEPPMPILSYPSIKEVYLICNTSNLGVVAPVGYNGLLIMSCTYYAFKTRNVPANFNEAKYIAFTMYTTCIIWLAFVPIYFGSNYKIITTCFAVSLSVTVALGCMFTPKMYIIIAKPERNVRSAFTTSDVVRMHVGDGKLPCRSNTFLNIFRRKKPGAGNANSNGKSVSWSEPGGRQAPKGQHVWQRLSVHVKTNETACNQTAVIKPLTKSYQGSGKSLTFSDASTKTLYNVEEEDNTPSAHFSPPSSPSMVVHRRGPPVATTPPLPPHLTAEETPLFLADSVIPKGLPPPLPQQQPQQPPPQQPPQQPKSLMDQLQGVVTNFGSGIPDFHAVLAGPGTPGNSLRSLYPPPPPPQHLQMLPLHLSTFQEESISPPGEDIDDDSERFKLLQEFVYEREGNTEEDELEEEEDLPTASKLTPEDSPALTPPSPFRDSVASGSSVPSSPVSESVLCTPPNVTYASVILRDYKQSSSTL
Sequence of Metabotropic glutamate receptor 5 (P31424 whole entry): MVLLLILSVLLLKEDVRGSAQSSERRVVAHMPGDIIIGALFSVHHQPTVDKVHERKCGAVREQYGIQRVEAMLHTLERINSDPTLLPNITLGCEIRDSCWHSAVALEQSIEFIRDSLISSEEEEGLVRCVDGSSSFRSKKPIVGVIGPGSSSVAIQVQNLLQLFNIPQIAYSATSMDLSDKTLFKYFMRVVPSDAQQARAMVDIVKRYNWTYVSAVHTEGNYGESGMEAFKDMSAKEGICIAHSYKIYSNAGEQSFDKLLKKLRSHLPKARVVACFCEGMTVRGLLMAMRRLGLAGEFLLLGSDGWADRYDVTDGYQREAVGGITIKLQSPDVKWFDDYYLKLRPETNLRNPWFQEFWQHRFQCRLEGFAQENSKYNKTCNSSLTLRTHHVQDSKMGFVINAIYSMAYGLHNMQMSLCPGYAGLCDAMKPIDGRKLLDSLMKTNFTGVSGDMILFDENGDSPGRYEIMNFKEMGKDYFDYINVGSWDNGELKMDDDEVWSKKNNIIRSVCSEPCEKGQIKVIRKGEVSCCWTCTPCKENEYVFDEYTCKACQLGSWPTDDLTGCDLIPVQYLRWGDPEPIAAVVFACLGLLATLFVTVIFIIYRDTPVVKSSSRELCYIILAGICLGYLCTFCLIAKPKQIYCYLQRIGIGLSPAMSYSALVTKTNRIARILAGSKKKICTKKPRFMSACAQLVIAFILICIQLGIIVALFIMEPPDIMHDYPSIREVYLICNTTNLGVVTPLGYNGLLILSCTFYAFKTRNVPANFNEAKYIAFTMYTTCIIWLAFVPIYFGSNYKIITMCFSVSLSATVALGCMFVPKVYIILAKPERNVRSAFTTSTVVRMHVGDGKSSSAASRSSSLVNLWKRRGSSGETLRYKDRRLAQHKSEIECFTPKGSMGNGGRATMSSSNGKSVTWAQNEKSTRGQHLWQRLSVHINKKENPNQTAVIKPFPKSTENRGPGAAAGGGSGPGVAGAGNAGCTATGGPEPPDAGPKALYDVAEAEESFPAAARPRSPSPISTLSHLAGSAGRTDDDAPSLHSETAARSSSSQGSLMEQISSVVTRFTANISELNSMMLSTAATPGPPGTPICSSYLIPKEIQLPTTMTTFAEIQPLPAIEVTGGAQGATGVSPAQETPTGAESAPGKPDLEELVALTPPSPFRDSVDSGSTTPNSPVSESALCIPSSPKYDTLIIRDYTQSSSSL

- ID/g [1]: 0.2%
- Ki [2]: 2370 nM
- ID/g [3]: 0.07%
- ID/g [4]: 0.27%
- ID/g [5]: 0.1%
- ID/g [6]: 0.17%
- ID/g [7]: 1.24%
- ID/g [8]: 0.1%
- ID/g [9]: 0.47%
- ID/g [10]: 0.13%
- ID/g [11]: 0.13%
- ID/g [12]: 0.52%
- ID/g [13]: 0.58%
- Ki [14]: 0.87 nM
- ID/g [15]: 0.61%
- ID/g [16]: 0.73%
- ID/g [17]: 0.17%
- ID/g [18]: 0.42%
- ID/g [19]: 0.26%
- ID/g [20]: 0.07%
Compound: CCc1cc2cc(C(=O)[C@H]3CC[C@@H](OC)CC3)ccc2nc1C
